Results taken from ChEMBL document CHEMBL4414622, “Synthesis, Purification, and Selective β2-AR Agonist and Bronchodilatory Effects of Catecholic Tetrahydroisoquinolines from Portulaca oleracea” (J Nat Prod, 2019).
Calls of active or inactive are those of the source. The rule behind the calls is not given here.

Tests used:
[1] = biological target: Beta-1 adrenergic receptor (Homo sapiens) (UniProt P08588); experiment: Agonist activity at human beta1 adrenergic receptor expressed in CHOK1 cells co-expressing Galpha15 assessed as increase in calcium influx by measuring fluorescence intensity at 100 uM by FLIPR assay relative to epinephrine; type: functional, cell-based
Summary of the method: (§1)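 Stably transfected CHO-K1/Gα15 lines (ADRB1, ADRB2 or ADRA1B) grown in Ham's F12 with 10% FBS, Zeocin and Hygromycin B at 37 °C. Seeded 1.5 × 10⁴ cells/well, 18 h, then Calcium 4 dye 1 h at 37 °C and 15 min room temperature. Compound (100 μM) added at 21 s of a 120 s FLIPR Tetra read. Stocks were 100 mM in DMSO, diluted in HBSS/20 mM HEPES pH 7.4. n = 4.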

[2] = biological target: T1, Alpha-1B adrenergic receptor (Homo sapiens) (UniProt P35368); experiment: Agonist activity at human alpha1 beta adrenergic receptor expressed in CHOK1 cells co-expressing Galpha15 assessed as increase in calcium influx by measuring fluorescence intensity at 100 uM by FLIPR assay relative to epinephrine; type: functional, cell-based; summary of the method: as §1
T1 sequence (whole entry): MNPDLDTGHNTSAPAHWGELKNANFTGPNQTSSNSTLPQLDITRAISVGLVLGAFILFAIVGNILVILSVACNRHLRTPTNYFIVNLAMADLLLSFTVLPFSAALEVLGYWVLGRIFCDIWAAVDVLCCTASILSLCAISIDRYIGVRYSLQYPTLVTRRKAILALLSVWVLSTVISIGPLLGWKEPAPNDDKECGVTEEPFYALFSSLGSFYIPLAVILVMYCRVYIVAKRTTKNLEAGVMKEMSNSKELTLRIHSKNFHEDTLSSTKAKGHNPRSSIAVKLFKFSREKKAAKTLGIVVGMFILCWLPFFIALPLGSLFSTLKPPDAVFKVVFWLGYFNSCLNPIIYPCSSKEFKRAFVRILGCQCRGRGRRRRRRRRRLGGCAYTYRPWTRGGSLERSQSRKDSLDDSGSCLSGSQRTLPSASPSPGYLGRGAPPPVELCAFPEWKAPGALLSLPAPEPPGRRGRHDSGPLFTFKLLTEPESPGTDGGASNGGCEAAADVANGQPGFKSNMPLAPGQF

[3] = biological target: Beta-2 adrenergic receptor (Homo sapiens) (UniProt P07550); experiment: Agonist activity at human beta2 adrenergic receptor expressed in CHOK1 cells co-expressing Galpha15 assessed as increase in calcium influx by measuring fluorescence intensity at 100 uM by FLIPR assay relative to isoproterenol; type: functional, cell-based; summary of the method: as §1
[4] = biological target: Beta-2 adrenergic receptor (Cavia porcellus) (UniProt Q8K4Z4); experiment: Agonist activity at beta2 adrenergic receptor in guinea pig tracheal smooth muscle assessed as inhibition of histamine-induced tracheal smooth muscle contraction by measuring spasmolysis preincubated for 15 mins in presence of beta adrenergic receptor antagonist propranolol followed by histamine addition
[5] = biological target: Beta-2 adrenergic receptor (Cavia porcellus, UniProt Q8K4Z4); experiment: Agonist activity at beta2 adrenergic receptor in guinea pig tracheal smooth muscle assessed as inhibition of histamine-induced tracheal smooth muscle contraction by measuring spasmolysis in absence of beta adrenergic receptor antagonist propranolol
Chain of Beta-2 adrenergic receptor (Q8K4Z4 whole entry): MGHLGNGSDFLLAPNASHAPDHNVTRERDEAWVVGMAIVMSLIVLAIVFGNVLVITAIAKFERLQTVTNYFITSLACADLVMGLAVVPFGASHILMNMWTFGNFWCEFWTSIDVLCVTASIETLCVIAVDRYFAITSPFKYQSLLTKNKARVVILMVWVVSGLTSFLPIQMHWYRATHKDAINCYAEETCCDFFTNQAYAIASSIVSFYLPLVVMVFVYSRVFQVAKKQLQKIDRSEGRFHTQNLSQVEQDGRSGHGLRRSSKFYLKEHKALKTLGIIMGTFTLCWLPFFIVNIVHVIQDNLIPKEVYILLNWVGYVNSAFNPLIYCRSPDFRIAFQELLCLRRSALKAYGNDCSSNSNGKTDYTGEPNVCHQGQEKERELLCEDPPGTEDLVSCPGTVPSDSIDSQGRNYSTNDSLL

Chain of Beta-2 adrenergic receptor (Homo sapiens) (P07550 whole entry, looked up): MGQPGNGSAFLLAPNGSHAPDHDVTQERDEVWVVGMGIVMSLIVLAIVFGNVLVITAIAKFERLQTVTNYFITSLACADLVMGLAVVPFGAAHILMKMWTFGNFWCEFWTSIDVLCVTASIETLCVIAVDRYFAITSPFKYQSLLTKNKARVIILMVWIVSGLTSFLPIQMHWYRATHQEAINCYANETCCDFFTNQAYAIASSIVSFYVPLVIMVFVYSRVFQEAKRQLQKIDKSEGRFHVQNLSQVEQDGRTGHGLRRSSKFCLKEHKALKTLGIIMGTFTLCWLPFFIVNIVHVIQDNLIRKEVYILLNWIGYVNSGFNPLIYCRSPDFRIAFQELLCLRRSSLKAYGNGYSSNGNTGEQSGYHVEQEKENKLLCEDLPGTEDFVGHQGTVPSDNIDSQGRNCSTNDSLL
Chain of Beta-1 adrenergic receptor (Homo sapiens) (P08588 whole entry, looked up): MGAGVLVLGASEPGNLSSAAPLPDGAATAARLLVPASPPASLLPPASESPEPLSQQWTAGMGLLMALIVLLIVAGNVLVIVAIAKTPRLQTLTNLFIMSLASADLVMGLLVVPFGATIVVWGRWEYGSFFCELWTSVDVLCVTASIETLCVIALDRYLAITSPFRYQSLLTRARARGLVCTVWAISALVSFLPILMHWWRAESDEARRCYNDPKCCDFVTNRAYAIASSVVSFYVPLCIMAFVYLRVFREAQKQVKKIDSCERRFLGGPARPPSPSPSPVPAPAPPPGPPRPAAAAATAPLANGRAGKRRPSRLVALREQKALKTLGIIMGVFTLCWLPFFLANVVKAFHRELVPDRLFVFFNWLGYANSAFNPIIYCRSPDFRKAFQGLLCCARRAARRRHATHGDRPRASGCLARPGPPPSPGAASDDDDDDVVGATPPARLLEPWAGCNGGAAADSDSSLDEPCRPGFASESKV
Chain of Beta-2 adrenergic receptor (Cavia porcellus) (Q8K4Z4 whole entry, looked up): as the sequence (Q8K4Z4 whole entry) above

## Oc1cc2c(cc1O)[C@@H](Cc1ccccc1)NCC2
[1]
  Activity: 80.3%
[2]
  Activity: 6.1%

## Oc1ccc(C2NCCc3cc(O)c(O)cc32)cc1O (stereo unspecified)
[1]
  Activity: inactive
[3]
  Activity: inactive
[2]
  Activity: 16.6%

## CC(C)CC1NCCc2cc(O)c(O)cc21 (stereo unspecified)
[1]
  Activity: inactive
[4]
  inhibition: Dose-dependent effect
[3]
  Activity: 64.5%
[5]
  EC50: 2800 nM
[2]
  Activity: 7.7%

## CC(C)NCC(O)c1ccc(O)c(O)c1 (stereo unspecified) [ISOPROTERENOL]
[5]
  EC50: 7.9 nM

## Oc1ccc(C2NCCc3cc(O)c(O)cc32)cc1 (stereo unspecified)
[1]
  Activity: inactive
[3]
  Activity: inactive
[2]
  Activity: 31.9%

## Oc1cccc(C2NCCc3cc(O)c(O)cc32)c1 (stereo unspecified)
[1]
  Activity: inactive
[3]
  Activity: inactive
[2]
  Activity: 14.5%

## Oc1cc2c(cc1O)C(c1cccc3ccccc13)NCC2 (stereo unspecified)
[1]
  Activity: inactive
[3]
  Activity: inactive
[2]
  Activity: 43.8%

## CC1NCCc2cc(O)c(O)cc21 (stereo unspecified)
[1]
  Activity: -11.4%
[3]
  Activity: 2.91%
[2]
  Activity: 22.1%

## CC(C)C[C@H]1NCCc2cc(O)c(O)cc21
[1]
  Activity: inactive
[2]
  Activity: 20.5%

## Oc1cc2c(cc1O)C(c1ccco1)NCC2 (stereo unspecified)
[1]
  Activity: -35.3%
[3]
  Activity: -9.23%
[2]
  Activity: 15.6%

## COc1ccc(C2NCCc3cc(O)c(O)cc32)cc1 (stereo unspecified)
[1]
  Activity: inactive
[3]
  Activity: inactive
[2]
  Activity: 18.5%

## Oc1cc2c(cc1O)CCN=C2
[1]
  Activity: -6.22%
[2]
  Activity: 24.2%

## OCc1ccc(C2NCCc3cc(O)c(O)cc32)o1 (stereo unspecified)
[1]
  Activity: -20.3%
[3]
  Activity: -11.1%
[2]
  Activity: 22.3%

## OCc1ccc(C2=NCCc3cc(O)c(O)cc32)o1
[1]
  Activity: -10.4%
[2]
  Activity: 13.7%

## COc1cc(C2NCCc3cc(O)c(O)cc32)ccc1O (stereo unspecified)
[1]
  Activity: inactive
[3]
  Activity: inactive
[2]
  Activity: 11.8%

## COc1cc(C2NCCc3cc(O)c(O)cc32)cc(OC)c1OC (stereo unspecified)
[1]
  Activity: inactive
[3]
  Activity: inactive
[2]
  Activity: 20.5%

## Oc1cc2c(cc1O)C(c1ccccc1)NCC2 (stereo unspecified)
[1]
  Activity: inactive
[3]
  Activity: inactive
[2]
  Activity: 51.5%

## Oc1cc2c(cc1O)C(Cc1ccccc1)NCC2 (stereo unspecified)
[1]
  Activity: 99.9%
[4]
  inhibition: Dose-dependent effect
[3]
  Activity: 44.7%
[5]
  EC50: 800 nM
[2]
  Activity: 39.4%

## CC1=NCCc2cc(O)c(O)cc21
[1]
  Activity: -6.31%
[2]
  Activity: 15.9%

## C[C@@H]1NCCc2cc(O)c(O)cc21
[1]
  Activity: -9.5%
[2]
  Activity: 19.2%

## COc1ccccc1C1NCCc2cc(O)c(O)cc21 (stereo unspecified)
[1]
  Activity: inactive
[3]
  Activity: inactive
[2]
  Activity: 36.3%

## Oc1cc2c(cc1O)C(c1ccco1)=NCC2
[1]
  Activity: 73.5%
[2]
  Activity: 13.4%
